# In PMC11375723 (ACS Omega, 2024):
# Legend:
# Assay type in all cases: cell-based, human
# [1] = test system: HT-1080 fibrosarcoma cells; test: Resazurin antiproliferative microtiter assay, HT-1080; settings: read-out: IC50, μM (± SEM), HT-1080, 48 h drug exposure
# Method in brief: (§1)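 Human cells at 37 °C, 5% CO2, with 10% cosmic calf serum in DMEM/F12 (A549), DMEM (MDA-MB-231, HFF) or EMEM (HT-1080, MRC-5). Plated 5,000 cells/180 µL and left 24 h to adhere. Test compound 0.1–100 µM, quadruplicate, 2–3 repeats, 48 h. Then 0.1% resazurin; fluorescence ex 530/em 590 after 24–48 h.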
# [2] = test system: A549 lung carcinoma cells; test: Resazurin antiproliferative microtiter assay, A549; settings: read-out: IC50, μM (± SEM), A549, 48 h drug exposure
# Method in brief: as §1
# [3] = test system: MDA-MB-231 breast carcinoma cells; test: Resazurin antiproliferative microtiter assay, MDA-MB-231; settings: read-out: IC50, μM (± SEM), MDA-MB-231, 48 h drug exposure
# Method in brief: as §1
Compound,IC50 [1] [µM],IC50 [2] [µM],IC50 [3] [µM]
Piperidine-2-(4-methoxyphenyl)diazothioformamide – Cu(l)Br [Compound 5c],< 1,,
N.N.[Cl][Pt][Cl] [Cisplatin],17.5,19,48.6
Pyrrolidine-2-(4-methoxyphenyl)diazothioformamide – Cu(l)I [Compound 4b],< 1,,
